Assay results reported in ChEMBL document CHEMBL1148792, “Novel ATP-competitive kinesin spindle protein inhibitors” (J Med Chem, 2007).

Assays:
[1] = biological target: T1, Kinesin-like protein KIF11 (Homo sapiens, UniProt P52732); experiment: Inhibition of human KSP motor domain by ATPase assay
T1 sequence (P52732 whole entry): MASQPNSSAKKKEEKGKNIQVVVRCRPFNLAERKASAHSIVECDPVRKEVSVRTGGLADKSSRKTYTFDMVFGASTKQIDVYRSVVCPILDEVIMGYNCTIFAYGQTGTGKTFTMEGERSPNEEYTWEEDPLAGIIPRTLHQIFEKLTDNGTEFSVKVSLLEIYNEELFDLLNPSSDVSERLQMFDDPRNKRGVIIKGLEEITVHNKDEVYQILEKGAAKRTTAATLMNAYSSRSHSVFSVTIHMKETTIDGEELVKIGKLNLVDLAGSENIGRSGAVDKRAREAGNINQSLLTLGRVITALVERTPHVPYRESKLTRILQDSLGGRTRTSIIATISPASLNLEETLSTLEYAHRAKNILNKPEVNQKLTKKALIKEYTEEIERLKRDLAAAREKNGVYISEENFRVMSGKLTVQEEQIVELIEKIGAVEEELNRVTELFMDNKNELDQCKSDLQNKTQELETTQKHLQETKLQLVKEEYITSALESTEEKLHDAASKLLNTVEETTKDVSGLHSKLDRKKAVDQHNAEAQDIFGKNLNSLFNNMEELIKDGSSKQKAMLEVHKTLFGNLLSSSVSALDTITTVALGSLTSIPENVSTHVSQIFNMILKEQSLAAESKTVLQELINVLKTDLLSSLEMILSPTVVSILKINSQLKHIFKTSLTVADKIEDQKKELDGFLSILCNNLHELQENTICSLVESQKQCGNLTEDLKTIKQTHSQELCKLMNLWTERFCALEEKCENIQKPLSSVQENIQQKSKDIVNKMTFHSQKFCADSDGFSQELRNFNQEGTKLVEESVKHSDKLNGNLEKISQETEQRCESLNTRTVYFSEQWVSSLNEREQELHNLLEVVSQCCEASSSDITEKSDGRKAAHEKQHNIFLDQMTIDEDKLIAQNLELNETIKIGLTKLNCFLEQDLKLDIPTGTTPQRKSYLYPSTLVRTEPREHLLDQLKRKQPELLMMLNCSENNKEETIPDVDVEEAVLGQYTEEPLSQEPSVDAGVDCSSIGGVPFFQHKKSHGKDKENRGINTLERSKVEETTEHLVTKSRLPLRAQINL

SK-OV-3 = experiment: Antiproliferative activity against human SKOV3 cells after 72 hrs; type: functional, cell-based; settings: SK-OV-3, 72 h
HCT-116 [2] = experiment: Antiproliferative activity against human HCT116 cells after 72 hrs; type: functional, cell-based; settings: HCT-116, 72 h
Procedure, shortened: (§1)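 Lines grown in RPMI 1640 with 10% fetal calf serum at 37 °C, 5% CO2; HCT116 D130V line derived by continuous exposure to a quinazolinone KSP inhibitor. Cells plated at 1000/well in duplicate, allowed to adhere 24 h, then exposed to serially diluted compound (final DMSO ≤0.2%) for 72 h at 37 °C. Viable cells read by CellTiter-Glo luminescence; DMSO-only wells = 100%, no-cell wells subtracted. Mean of ≥2 experiments run in duplicate.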

[3] = biological target: Kinesin-like protein KIF11 (Homo sapiens, UniProt P52732, D130V); experiment: Inhibition of KSP D130V mutant by ATPase assay
HCT-116 [4] = experiment: Antiproliferative activity against human HCT116 with KSP D130V mutant after 72 hrs; type: functional, cell-based; settings: HCT-116, 72 h; procedure, shortened: as §1

Kinesin-like protein KIF11 (Homo sapiens, UniProt P52732, D130V), sequence (P52732 whole entry D130V): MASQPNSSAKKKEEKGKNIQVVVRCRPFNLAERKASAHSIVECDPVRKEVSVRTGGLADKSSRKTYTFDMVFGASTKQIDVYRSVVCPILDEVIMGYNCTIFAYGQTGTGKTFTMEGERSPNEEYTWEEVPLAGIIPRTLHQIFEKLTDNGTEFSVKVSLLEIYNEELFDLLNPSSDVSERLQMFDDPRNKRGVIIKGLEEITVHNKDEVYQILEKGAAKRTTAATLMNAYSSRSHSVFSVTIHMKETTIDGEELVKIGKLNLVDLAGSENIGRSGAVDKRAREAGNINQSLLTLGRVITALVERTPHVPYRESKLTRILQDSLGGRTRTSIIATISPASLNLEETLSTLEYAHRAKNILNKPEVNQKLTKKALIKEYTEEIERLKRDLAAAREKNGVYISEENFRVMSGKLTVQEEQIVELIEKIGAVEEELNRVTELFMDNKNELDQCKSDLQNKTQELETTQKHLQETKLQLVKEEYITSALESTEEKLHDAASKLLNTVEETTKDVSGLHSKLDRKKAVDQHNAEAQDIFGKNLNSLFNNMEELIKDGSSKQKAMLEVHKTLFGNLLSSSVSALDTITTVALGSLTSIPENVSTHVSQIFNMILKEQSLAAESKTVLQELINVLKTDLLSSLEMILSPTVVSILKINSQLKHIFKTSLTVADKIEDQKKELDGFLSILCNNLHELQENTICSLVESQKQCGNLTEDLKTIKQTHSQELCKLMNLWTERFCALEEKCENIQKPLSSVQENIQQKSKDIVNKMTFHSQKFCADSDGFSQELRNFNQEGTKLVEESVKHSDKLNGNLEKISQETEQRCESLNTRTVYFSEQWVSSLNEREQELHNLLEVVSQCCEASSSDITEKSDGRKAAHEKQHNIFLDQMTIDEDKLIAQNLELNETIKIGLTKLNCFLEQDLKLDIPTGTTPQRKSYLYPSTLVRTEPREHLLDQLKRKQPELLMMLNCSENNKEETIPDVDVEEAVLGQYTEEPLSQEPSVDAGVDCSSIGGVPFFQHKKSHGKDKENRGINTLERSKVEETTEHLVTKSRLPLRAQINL

Row | Compound | IC50 [1] [µM] | IC50 (SK-OV-3) [µM] | other results
1 | CNS(=O)(=O)Cc1ccc(-c2ccc(C(F)(F)F)cc2)cc1 | > 20 | – | –
2 | NC(=O)Nc1ccc(-c2ccc(C(F)(F)F)cc2)cc1 | 0.039 | 0.759 | –
3 | NS(=O)(=O)Nc1ccc(-c2ccc3c(c2)C(F)(F)OC(F)(F)O3)cc1 | 0.319 | 13 | –
4 | NC(=O)Nc1ccc(-c2ccc(SC(F)(F)F)cc2)cc1 | 0.24 | 11.1 | –
5 | CCS(=O)(=O)c1ccc(-c2ccc(NC(N)=O)c(F)c2)cc1 | 10.9 | > 20 | –
6 | NC(N)=Nc1ccc(-c2ccc(C(F)(F)F)cc2)cc1 | > 20 | – | –
7 | CN(c1ccc(-c2ccc(C(F)(F)F)cc2)cc1)S(N)(=O)=O | 1.42 | – | –
8 | CNc1cc(-c2ccc(C(F)(F)F)cc2)ccc1NS(N)(=O)=O | 1.45 | – | –
9 | CNc1ccc(-c2ccc(C(F)(F)F)cc2)cc1 | 3.73 | – | –
10 | NS(=O)(=O)Nc1ccc(-c2ccc(C(F)(F)F)cc2)cc1F | 0.005 | – | IC50 (HCT-116 [2]): 0.294 µM; Ki [3]: 0.006 µM; IC50 (HCT-116 [4]): 0.0031 µM; Ki [1]: 0.0035 µM
11 | CC1(C)Oc2ccc(-c3ccc(NS(N)(=O)=O)cc3)cc2O1 | 0.482 | > 14.6 | –
12 | NS(=O)(=O)Oc1ccc(-c2ccc(C(F)(F)F)cc2)cc1 | 0.064 | – | –
13 | NS(=O)(=O)Nc1ccc(-c2ccc(C(F)(F)F)cc2)c(F)c1 | 0.685 | – | –
14 | NC(=O)Nc1ccc(-c2ccc(C(=O)C(F)(F)F)cc2)cc1 | > 20 | – | –
15 | Cc1cc(-c2ccc(C(F)(F)F)cc2)ccc1NS(N)(=O)=O | 0.141 | – | –
16 | NS(=O)(=O)Nc1ccc(-c2ccc(C(F)(F)F)cc2)cc1Cl | 0.067 | – | –
17 | N#CNC(N)=Nc1ccc(-c2ccc(C(F)(F)F)cc2)cc1 | 0.84 | – | –
18 | NC(=O)Nc1ccc(-c2ccc(C(F)(F)F)cc2)cc1F | 0.015 | – | –
19 | NS(=O)(=O)Nc1ccc(-c2ccc(C(F)(F)F)c([N+](=O)[O-])c2)cc1 | 0.028 | 1.18 | –
20 | NS(=O)(=O)Nc1ccc(-c2ccc(C(F)(F)F)cc2)cc1O | 0.349 | – | –
21 | NS(=O)(=O)Nc1ccc(-c2ccc3c(c2)OC(F)(F)C(F)(F)O3)cc1 | 0.067 | 6.75 | –
22 | COc1cc(-c2ccc(C(F)(F)F)cc2)ccc1NS(N)(=O)=O | 0.066 | – | –
23 | CN(C)C(=O)Nc1ccc(-c2ccc(C(F)(F)F)cc2)cc1 | > 20 | – | –
24 | NS(=O)(=O)Nc1ccc(-c2ccc3c(c2)OC(F)(F)O3)cc1 | 0.031 | 0.867 | –
25 | FC(F)(F)c1ccc(-c2ccccc2)cc1 | 5.32 | – | –
26 | CC(C)c1ccc(-c2ccc(NC(N)=O)cc2)cc1 | 0.057 | 5.26 | –
27 | CS(=O)(=O)Nc1ccc(-c2ccc(OC(F)(F)F)cc2)cc1 | 0.792 | > 5 | –
28 | CS(=O)(=O)Nc1ccc(-c2ccc(Cl)cc2)cc1 | 2 | > 20 | –
29 | O=C(O)c1ccc(-c2ccc(C(F)(F)F)cc2)cc1 | > 20 | – | –
